PABP FP inh: PABP-poly(A) binding inhibition; P11940; PABP-poly(A) RNA binding, fluorescence polarization; inhibition, % at 35 µM; 290,000 compounds, 1% hits;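 note: calls also rest on retests at 20 µM and on dose response follow-up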
Target sequence (P11940 whole entry, looked up): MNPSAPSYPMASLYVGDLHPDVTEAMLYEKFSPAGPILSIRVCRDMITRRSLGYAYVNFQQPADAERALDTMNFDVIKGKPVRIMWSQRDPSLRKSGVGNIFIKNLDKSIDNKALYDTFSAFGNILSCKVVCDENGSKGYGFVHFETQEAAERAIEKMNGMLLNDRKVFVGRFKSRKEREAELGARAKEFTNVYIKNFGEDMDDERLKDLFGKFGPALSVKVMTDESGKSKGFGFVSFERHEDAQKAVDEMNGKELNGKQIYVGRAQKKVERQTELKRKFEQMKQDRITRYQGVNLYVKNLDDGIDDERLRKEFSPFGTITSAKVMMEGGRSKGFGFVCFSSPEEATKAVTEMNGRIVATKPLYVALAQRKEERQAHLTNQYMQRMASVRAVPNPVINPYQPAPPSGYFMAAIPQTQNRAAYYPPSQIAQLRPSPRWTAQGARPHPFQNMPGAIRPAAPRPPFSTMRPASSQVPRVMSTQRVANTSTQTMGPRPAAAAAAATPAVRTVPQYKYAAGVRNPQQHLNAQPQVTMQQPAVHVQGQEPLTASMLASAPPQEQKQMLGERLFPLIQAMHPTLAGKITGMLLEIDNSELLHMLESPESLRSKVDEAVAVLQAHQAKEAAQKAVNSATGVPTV
HCV NS3 hel inh: blocks Hepatitis C virus NS3 helicase unwinding | NS3 helicase DNA unwinding, Cy5 molecular beacon fluorescence | inhibition, % at 10.9 µM | 290,000 compounds, 0.56% hits;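 active = inhibition above the mean of all tested compounds plus 3 SD, set per campaign, cut at about 35% in these data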;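 note: 0% = DMSO wells and 100% = thioflavine S control wells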
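Test system: hepatitis C virus NS3 helicase domain fragment enzyme. Also added: annealed dual-labelled DNA beacon duplex, ATP-started. Timing: 60 min unwinding reaction at 25 °C after ATP addition. Technique: Cy5 fluorescence. Measure: % inhibition of unwinding.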
MLLE-PAM2 inh: blocks PAM2 peptide binding to the PABP1 MLLE domain; P11940; GST-MLLE / FITC-PAM2 fluorescence polarization; inhibition, % at 20 µM; 360,000 compounds, 0.36% hits; AID 588489; in the data active = inhibition above about 35%, passing the limit was not always enough;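 note: plate controls were DMSO wells with GST-MLLE for no effect and wells lacking GST-MLLE protein for full effect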
core dimer inh: blocks dimerization of HCV core protein; inhibition, % at 5 µM; TR-FRET GST/Flag-core106 dimerization, 1536-well; 300,000 compounds, 0.33% hits; AID 1899;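 active = inhibition above the mean of all tested compounds plus 3 SD, set per screening campaign, cut at about 45% in these data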
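Assay system: GST-tagged and Flag-tagged HCV core protein residues 1-106 / Times: compound-protein-antibody incubation 4 h at 22.5 °C / Signal: time-resolved FRET, ex 340 nm, em 617 and 671 nm / Evaluation: % inhibition based on acceptor/donor emission ratio / Benchmarks: wells lacking GST-core106 and wells with excess unlabelled core106 / Repeats: singlicate, one well per compound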
eIF4H FP inh: inhibitors of RNA binding by human eIF4H; Q15056; eIF4H fluorescence polarization binding assay; inhibition, % at 35 µM; 290,000 compounds, 0.94% hits;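 note: calls also rest on retests at 20 µM and on dose response follow-up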
FID counter: fluorescent intercalator displacement, NS3 helicase counter-screen; DNA fluorescent intercalator displacement, fluorescence; inhibition, % at 7.9 µM; 290,000 compounds, 0.17% hits; AID 1845; in the data active = inhibition above about 37%;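 note: 0% = vehicle and 100% = reference compound; higher means more ethidium bromide displaced from hairpin DNA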
Numbers without * were called inactive; ! = not confirmed by another sample. This is a sample that favours compounds with a hit; in the whole collection about 2% have one here. Unless noted, the rule behind the calls is not given here.

What do the screens show for `CCC(=O)OC1CCC2C3CCC4CC(=O)C=CC4(C)C3CCC12C` (stereo unspecified)?
MLLE-PAM2 inh: -3

How did Cc1ccc2c(c1Cl)NC(C(=O)O)C1CC(Sc3ccccc3[N+](=O)[O-])C(Cl)C21 (stereo unspecified) do in these assays?
PABP FP inh: 62*; HCV NS3 hel inh: 14; MLLE-PAM2 inh: 22; core dimer inh: 66*; eIF4H FP inh: 87*; FID counter: -5

How did O=C1NC(=S)NC(=O)C1=Cc1cccc2cc3ccccc3cc12 do in these assays?
PABP FP inh: 11; HCV NS3 hel inh: 6; MLLE-PAM2 inh: 40*; eIF4H FP inh: 98; FID counter: -1

What do the screens show for `COc1cc2c(cc1O)CC1c3c(cc(O)c(OC)c3-2)CCN1C` (stereo unspecified)?
PABP FP inh: 20*!; HCV NS3 hel inh: 8; MLLE-PAM2 inh: 7; core dimer inh: 0; eIF4H FP inh: 81*!; FID counter: 1

Results for CN(C)CCCN=Cc1c(O)n(CCc2ccccc2)c(=O)[nH]c1=O ?
PABP FP inh: 99; HCV NS3 hel inh: 0; MLLE-PAM2 inh: -86; core dimer inh: 1; eIF4H FP inh: 96*; FID counter: -5

How did COc1cccc(C(c2nnnn2C2CCCCC2)N2CCC3(CC2)C(=O)NCN3c2ccccc2)c1OC (stereo unspecified) do in these assays?
MLLE-PAM2 inh: -1

How did CCOC(=O)C1(c2ccccc2)CCN(CC(=O)c2ccc(NC(C)=O)cc2)CC1 do in these assays?
MLLE-PAM2 inh: -1

What do the screens show for `Nc1ccc2ccc3cccc[n+]3c2c1`?
PABP FP inh: inconclusive; HCV NS3 hel inh: 3; MLLE-PAM2 inh: inactive; core dimer inh: 5; eIF4H FP inh: inconclusive; FID counter: 19

What do the screens show for `COC(=O)C1=C(c2c(C)noc2C)C[C@@H]2CC[C@H]1N2C(=O)NCCCOC(C)C`?
MLLE-PAM2 inh: 3

What do the screens show for `O=c1[nH]c(=O)n(-c2cccc3ccccc23)c(O)c1/C=N/N1CCCCC1c1cccnc1` (stereo unspecified)?
PABP FP inh: 9.1*; HCV NS3 hel inh: 4; MLLE-PAM2 inh: -122; core dimer inh: -10; eIF4H FP inh: 89*; FID counter: -21

Results for COc1cc(/C=C2\C(=O)NC(=O)N(c3ccccc3)C2=O)c([N+](=O)[O-])cc1OC ?
PABP FP inh: 35; HCV NS3 hel inh: 1; MLLE-PAM2 inh: 49*; eIF4H FP inh: 31; FID counter: -6

How did Cc1ccc(/C=C2/C(=O)NC(=O)N(Cc3ccc(F)cc3)C2=O)o1 do in these assays?
PABP FP inh: -3; HCV NS3 hel inh: 25; core dimer inh: 5; eIF4H FP inh: 39; FID counter: -18

What do the screens show for `Cn1c(O)c(C=Nc2ccccc2Sc2ccccc2)c(=O)n(C)c1=O`?
PABP FP inh: active; HCV NS3 hel inh: 8; MLLE-PAM2 inh: 2; core dimer inh: -2; eIF4H FP inh: 87; FID counter: -4

What do the screens show for `CCOC(=O)CNC(=O)CSP(=S)(OCC)OCC`?
PABP FP inh: -9; HCV NS3 hel inh: 7; MLLE-PAM2 inh: 29; core dimer inh: 1; eIF4H FP inh: 2; FID counter: -3

Results for CCN(CC)C(=O)c1ccc2c(c1)C1C(Cl)C(Sc3ccccc3[N+](=O)[O-])CC1C(C(=O)O)N2 (stereo unspecified) ?
PABP FP inh: 95*; HCV NS3 hel inh: 18; MLLE-PAM2 inh: 39; core dimer inh: 20; eIF4H FP inh: 90*; FID counter: 13

What do the screens show for `COc1ccc(C2CC(c3c(O)n(CCc4ccccc4)c(=O)[nH]c3=O)=NN2)cc1OC` (stereo unspecified)?
PABP FP inh: 3; HCV NS3 hel inh: -3; MLLE-PAM2 inh: -9; core dimer inh: 4; eIF4H FP inh: 2; FID counter: -38

Results for CC(C)N1CC=C(c2c[nH]c3ccccc23)CC1 ?
PABP FP inh: -1; HCV NS3 hel inh: -9; MLLE-PAM2 inh: -2; core dimer inh: -4; eIF4H FP inh: -1; FID counter: 7

Results for COc1ccc(C(=O)C2CCCN(Cc3cccc(C)n3)C2)c(OC)c1 (stereo unspecified) ?
PABP FP inh: 59*; HCV NS3 hel inh: 0; MLLE-PAM2 inh: -6; core dimer inh: -3; eIF4H FP inh: 92*; FID counter: 2

How did Cc1ccc(-n2c(O)c(C=Nc3ccc(S(=O)(=O)N(C)C)cc3)c(=O)[nH]c2=O)cc1 do in these assays?
PABP FP inh: 125*; HCV NS3 hel inh: -2; MLLE-PAM2 inh: -3; core dimer inh: 0; eIF4H FP inh: inconclusive; FID counter: -7

Results for COc1ccc(C=C2C(=O)NC(=S)NC2=O)cc1 ?
MLLE-PAM2 inh: 19

What do the screens show for `O=C(O)c1cccc2c1NC(c1cccc([N+](=O)[O-])c1)C1CC(Sc3ccccc3[N+](=O)[O-])C(Cl)C21` (stereo unspecified)?
PABP FP inh: 76; HCV NS3 hel inh: 29; MLLE-PAM2 inh: 12; eIF4H FP inh: 82*; FID counter: 7

How did O=C1NC(=S)N(c2ccc(F)cc2)C(=O)/C1=C\c1ccoc1 do in these assays?
PABP FP inh: 5; HCV NS3 hel inh: 28; MLLE-PAM2 inh: -79; eIF4H FP inh: inconclusive; FID counter: -10

Results for O=C1CC(=O)N(c2cccc(F)c2)C(=O)N1 ?
PABP FP inh: -18; HCV NS3 hel inh: 18; MLLE-PAM2 inh: 2; core dimer inh: 9; eIF4H FP inh: 32; FID counter: 2

Results for CN(C)c1ccc(C=C2C(=O)NC(=S)NC2=O)cc1[N+](=O)[O-] ?
PABP FP inh: 36; HCV NS3 hel inh: 18; MLLE-PAM2 inh: 40*; core dimer inh: 0; eIF4H FP inh: 15; FID counter: 7

What do the screens show for `CCCCCCCCc1ccc(O)cc1`?
MLLE-PAM2 inh: 7

Results for CCOC(=O)[C@]1(C#N)[C@@H]2C=CC(C(C)=O)=CN2[C@@H](C(N)=O)[C@@H]1c1ccsc1 ?
PABP FP inh: 66*; HCV NS3 hel inh: 13; MLLE-PAM2 inh: 11; core dimer inh: -6; eIF4H FP inh: 57*; FID counter: -19

What do the screens show for `CC(=O)O[C@@H]1/C=C/[C@](C)(O)C[C@@H](C)C/C=C/[C@H]2[C@@H]3O[C@]3(C)[C@@H](C)[C@H]3[C@H](Cc4ccccc4)NC(=O)[C@@]312`?
MLLE-PAM2 inh: 6; core dimer inh: -7

What do the screens show for `O=C1NC(=O)N(c2ccccc2F)C(=O)/C1=C/c1cn(CC(=O)N2CCOCC2)c2ccccc12`?
PABP FP inh: inconclusive; HCV NS3 hel inh: 33; core dimer inh: 4; eIF4H FP inh: inconclusive; FID counter: -16

What do the screens show for `COc1cc(/C=C2\C(=O)NC(=O)N(c3ccccc3)C2=O)cc(OC)c1O`?
PABP FP inh: 108; HCV NS3 hel inh: -6; MLLE-PAM2 inh: 18; core dimer inh: -1; eIF4H FP inh: 114; FID counter: -4

What do the screens show for `CCC(C)NC(=O)c1c(N)n(CCCOC)c2nc3ccccc3nc12` (stereo unspecified)?
PABP FP inh: 68*; HCV NS3 hel inh: 3; MLLE-PAM2 inh: 8; core dimer inh: 2; eIF4H FP inh: 61*; FID counter: -18

What do the screens show for `COc1ccc2c(c1O)C13CCN(C)C(C2)C1CCC(=O)C3` (stereo unspecified)?
MLLE-PAM2 inh: 4; core dimer inh: -1

Results for COc1cccc(N2C(=O)CC(=O)NC2=O)c1 ?
PABP FP inh: 76*; HCV NS3 hel inh: 28; MLLE-PAM2 inh: -15; core dimer inh: 2; eIF4H FP inh: 77*; FID counter: -21
